core dimer inh = blocks dimerization of HCV core protein | 300,000 tested, 0.33% active | inhibition, % at 5 µM | TR-FRET GST/Flag-core106 dimerization, 1536-well | AID 1899;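 active = inhibition above the mean of all tested compounds plus 3 SD, set per screening campaign, cut at about 45% in these data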
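Test system: GST/Flag-tagged HCV core106 proteins; Medium: KF-containing HEPES buffer, pH 7.45, DTT, CHAPS, BSA; Times: compound-protein-antibody incubation 4 h at 22.5 °C; Detection: TR-FRET 671 and 617 nm emission; Benchmarks: wells lacking GST-core106 and wells with excess unlabelled core106.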
EBNA-1 inh = blocks EBNA-1 binding to DNA; 300,000 tested, 0.34% active; AID 1950; inhibition, % at 14.8 µM; EBNA-1 DNA binding, fluorescence polarization; in the data active = inhibition above about 28%
PP1 counter = blocks human PP1-alpha phosphatase, a PP5 counter-screen | P62136 | purified PP1alpha, OMFP fluorescence | inhibition, % at 6.7 µM | 320,000 tested, 0.9% active;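 active = inhibition above the mean inhibition of all tested compounds plus 3 SD, computed separately for each screening campaign, cut at about 15% in these data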
Target sequence (P62136 whole entry, looked up): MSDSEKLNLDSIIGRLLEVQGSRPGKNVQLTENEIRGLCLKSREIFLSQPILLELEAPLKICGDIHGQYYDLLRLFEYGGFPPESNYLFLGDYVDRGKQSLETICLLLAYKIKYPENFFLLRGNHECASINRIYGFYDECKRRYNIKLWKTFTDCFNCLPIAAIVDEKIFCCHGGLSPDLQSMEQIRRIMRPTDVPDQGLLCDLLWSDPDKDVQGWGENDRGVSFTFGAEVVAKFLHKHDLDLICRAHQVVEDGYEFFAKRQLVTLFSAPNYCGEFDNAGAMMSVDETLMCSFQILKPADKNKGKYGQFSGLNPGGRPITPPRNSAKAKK
ZTA counter = ZTA (EBV) inhibition in EBNA-1 counter-screen | P03206 | ZTA-DNA binding, fluorescence polarization | inhibition, % at 11 µM | 320,000 tested, 0.15% active | AID 2234; in the data active = inhibition above about 33%
Target sequence (P03206 whole entry, looked up): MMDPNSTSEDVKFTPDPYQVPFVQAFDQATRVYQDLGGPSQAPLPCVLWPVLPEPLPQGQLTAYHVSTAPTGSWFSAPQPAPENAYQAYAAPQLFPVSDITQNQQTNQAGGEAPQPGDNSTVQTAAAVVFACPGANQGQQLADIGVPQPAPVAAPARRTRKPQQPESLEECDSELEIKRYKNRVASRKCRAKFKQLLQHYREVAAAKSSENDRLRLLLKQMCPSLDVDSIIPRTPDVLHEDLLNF
PP5 inh = PP5 (human) phosphatase inhibition; P53041; purified PP5c, OMFP substrate fluorescence; inhibition, % at 6.7 µM; 320,000 tested, 0.18% active;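 active = inhibition above the campaign's mean inhibition across all tested compounds plus 3 SD, cut at about 9.5% in these data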;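 also: 0% = DMSO only and 100% = 100 µM cantharidin control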
PP1 confirm = human PP1 phosphatase inhibition, confirmation; purified PP1alpha, OMFP substrate fluorescence; 1,900 tested, 52% active; shares compounds with PP1 counter; inhibition, % at 6.7 µM;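 active = mean PP1 inhibition above a set limit taken from the earlier primary screen, cut at about 15% in these data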
PP5 inh counter = counter-screen for PP1 inhibitors: human PP5 phosphatase inhibition. purified PP5c, OMFP fluorescence. shares compounds with PP1 counter. AID 2360. 1,900 tested, 4% active. inhibition, % at 6.7 µM;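 active = mean PP5 inhibition over triplicate wells above about 9.5% taken from the earlier PP1 screen, limit read from the data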
The depositor's hits bear a star; . = no result given. Most compounds without a hit are left out; they make up all but 1.7% or so of the library.

SMILES	core dimer inh	EBNA-1 inh	PP1 counter	ZTA counter	PP5 inh	PP1 confirm	PP5 inh counter
O=C(O)C1C2CCC(O2)C1C(=O)Nc1cnn(Cc2ccccc2)c1 (stereo not given)	1	12	24*	16	41*	7	18*
Cc1ccc2nc(N3C(=O)C(O)=C(C(=O)c4ccc(C)o4)C3c3cccc(O)c3)sc2c1 (stereo not given)	11	10	25*	13	2	27*	9.7*
OCC1(Cc2ccccc2F)CCCN(CC2CCCCC2)C1 (stereo not given)	-2	1	0	0	1	.	.
O=C(COC(=O)/C=C/c1ccccc1F)Nc1nnc(-c2ccccc2)o1	3	-6	21*	5	-3	22*	-1
COc1ccc(/C=N/Nc2cc(C)nc(-n3nc(C)cc3C)n2)c(OC)c1	12	6	37*	-1	2	48*	1
Cc1ccc(NC(=O)CCC(=O)OCC(=O)c2ccc(-c3ccccc3)cc2)cc1	15	9	29*	14	-1	21*	-3
COc1ccc(C(=O)NCc2ccc(-c3nc4ccccc4s3)cc2)cc1	-19	3	20*	16	0	25*	-2
CCOc1cc(/C=N/NC(=O)Cn2nc([N+](=O)[O-])cc2C)ccc1OCc1ccc(F)cc1	-34	11	18*	8	1	17*	-2
CC1=NN(c2ccc(C(=O)O)cc2)C(=O)/C1=C\c1ccc(OC(=O)c2cccs2)cc1	16	3	29*	1	2	18*	-1
O=C(COC(=O)CSc1ccc(Cl)cc1)Nc1ccccc1	.	.	-2	-9	3	.	.
Cn1c(CNC(=O)c2ccco2)nnc1SCC(=O)c1ccc(Br)cc1	-4	-17	-1	-13	4	.	.
Cc1csc2nc(O)c(C(=O)NCCCc3ccccc3)c(=O)n12	4	1	20*	6	1	13	-5
Cn1c2ccccc2c2cnn(CC(=O)Nc3ccc(Cl)cc3)c(=O)c21	7	7	18*	-2	1	14	0
CC1=NN(c2cccc(F)c2)C(=O)/C1=C/c1ccc(N(C)C)cc1	7	-6	-1	5	1	.	.
O=C(O)C1C2CCC(O2)C1C(=O)NCc1ccccc1Br (stereo not given)	-6	0	17*	8	34*	10	17*
Cc1cc(N2CCCC2)ccc1/C=N/n1cnnc1	-2	5	18*	-2	2	1	-7
COc1ccc(C(=O)NCC(=O)Nc2ccc(-c3ccccc3)cc2)cc1	6	12	20*	11	-2	33*	-3
O=C(CSc1ccc(Cl)cc1)N1CCN(c2ccc([N+](=O)[O-])cc2Cl)CC1	22	8	3	-13	2	.	.
Cc1ccc(NCc2nnc(SCC(=O)NNC(=O)Cc3ccccc3)n2C)cc1	-3	7	-1	-10	1	.	.
COCCn1c(N)c(N(Cc2ccccc2)C(=O)c2ccc(-c3ccc(Cl)cc3)o2)c(=O)[nH]c1=O	-12	2	2	-10	1	.	.
Cc1ccc(C)c(NC(=O)CSc2nnc(-c3ccncc3)o2)c1	1	2	-1	-9	-1	.	.
COc1ccc(/C=C/C(=O)NC(CCSC)C(=O)O)cc1 (stereo not given)	-2	-3	0	3	1	.	.
COc1ccc(/C=N/Nc2cc(C)nc3ccc(Br)cc23)cc1	-9	-23	22*	6	3	-6	6
CCOC(=O)N1CCN(C(=O)CN(C2CCCCC2)S(=O)(=O)c2ccc(C)cc2)CC1	1	2	8	0	2	.	.
O=C(Nc1ccc(N2CCOCC2)cc1)c1ccc2nc(-c3ccco3)c(-c3ccco3)nc2c1	14	-14	-3	1	2	.	.
SMILES	core dimer inh	EBNA-1 inh	PP1 counter	ZTA counter	PP5 inh	PP1 confirm	PP5 inh counter
COc1ccccc1N=Nc1ccc(O)c2ncccc12	-30	-6	19*	-14	7	16*	5
CCNCc1ccc(OCc2ccccc2F)c(OC)c1	-4	-5	-1	-18	2	.	.
COc1ccc(-n2cccc2/C=C2\C(=N)N3N=C(c4ccco4)SC3=NC2=O)cc1	48*	6	38*	2	4	30*	-1
COc1cccc(CNC(=O)COC(=O)c2nc(Cl)c(Cl)c(Cl)c2Cl)c1	.	.	-2	-8	0	.	.
COc1ccc(C(=O)c2ccc(N3CCN(C(=O)c4ccc(F)cc4)CC3)c(F)c2)cc1Br	38	2	-1	0	-1	.	.
O=C(NCc1nc2ccccc2[nH]1)C1=C[C@H](c2coc3ccccc3c2=O)C[C@H](OCc2ccc(CO)cc2)O1	4	-12	6	10	0	.	.
Cc1cc(Cl)ccc1OCC(=O)Nc1ccccc1N1CCOCC1	0	9	5	8	2	.	.
O=S(=O)(NCCSCc1ccc(Cl)cc1Cl)c1ccc2c(c1)OCCO2	1	-2	-4	9	5	.	.
O=C(N/N=C/c1ccncc1)c1cccc(NC(=O)c2ccc(Cl)cc2)c1	-32	9	31*	20	1	12	-1
Fc1ccc(-c2csc(/C=C/c3ccc4c(c3)OCO4)n2)cc1	11	8	0	18	1	.	.
Cc1ccc(C)c(OCC(=O)NCC(c2ccco2)N2CCCCC2)c1 (stereo not given)	2	-8	-5	-8	2	.	.
NC(=O)CC(NC(=O)c1ccc(Br)cc1)c1ccc(NCc2ccc(F)cc2)c([N+](=O)[O-])c1 (stereo not given)	10	-4	19*	2	3	26*	-3
CCOC(=O)C1=C(c2ccccc2)NC(N)=NC1c1ccc(OCc2ccc(C(=O)OC)cc2)cc1 (stereo not given)	-8	-3	44*	-8	2	31*	-4
O=c1c2c(-c3ccco3)csc2nc(SCc2cn3cccnc3n2)n1-c1ccccc1	66*	0	29*	12	2	21*	0
CCc1nnc(NC(=O)c2ccc(S(=O)(=O)N(C)Cc3ccccc3)cc2)o1	4	2	37*	-6	3	34*	4
O=C(O)c1ccc(COc2ccccc2/C=C2/NC(=O)N(c3cccc(Cl)c3)C2=O)cc1	4	18	38*	3	1	35*	2

High-throughput results deposited in PubChem by The Scripps Research Institute Molecular Screening Center.
